Reference: ChEMBL document CHEMBL3868612, “Discovery of a potent and selective ROMK inhibitor with improved pharmacokinetic properties based on an octahydropyrazino[2,1-c][1,4]oxazine scaffold” (Bioorg Med Chem Lett, 2016)
pIC50: −log10 of the molar value.

Key:
[1] = Stability in dog microsomes assessed as compound remaining at 45 mins; format: ADME, Canis lupus familiaris, Microsome; conditions: read-out: Stability
[2] = Stability in human hepatocytes assessed as compound remaining at 90 mins; format: ADME, cell-based, Hepatocyte; conditions: read-out: Stability
[3] = Stability in rhesus monkey hepatocytes assessed as compound remaining at 90 mins; format: ADME, cell-based, Macaca mulatta, Hepatocyte; conditions: read-out: Stability
[4] = Stability in human microsomes assessed as compound remaining at 45 mins; format: ADME, Microsome; conditions: read-out: Stability
[5] = Stability in rhesus monkey microsomes assessed as compound remaining at 45 mins; format: ADME, Macaca mulatta, Microsome; conditions: read-out: Stability
[6] = Stability in rat microsomes assessed as compound remaining at 45 mins; format: ADME, Microsome; conditions: read-out: Stability
[7] = molecular target: T1, ATP-sensitive inward rectifier potassium channel 1 (Homo sapiens, UniProt P48048); assay: Inhibition of human ROMK expressed in CHO cells after 6 mins at -70 mV holding potential by electrophysiology method; format: cell-based
T1 sequence (P48048 whole entry): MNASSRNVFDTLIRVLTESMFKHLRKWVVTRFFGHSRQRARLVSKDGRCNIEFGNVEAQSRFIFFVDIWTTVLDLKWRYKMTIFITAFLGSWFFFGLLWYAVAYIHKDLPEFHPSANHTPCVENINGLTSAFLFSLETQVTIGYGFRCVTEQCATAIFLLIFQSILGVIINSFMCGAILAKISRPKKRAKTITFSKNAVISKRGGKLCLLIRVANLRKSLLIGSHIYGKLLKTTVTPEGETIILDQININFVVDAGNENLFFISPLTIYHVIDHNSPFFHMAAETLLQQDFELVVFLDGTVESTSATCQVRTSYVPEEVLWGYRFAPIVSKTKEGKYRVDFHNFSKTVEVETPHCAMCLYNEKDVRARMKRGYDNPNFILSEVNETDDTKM

[8] = molecular target: T2, Inward rectifier potassium channel 13 (Homo sapiens, UniProt O60928); assay: Inhibition of Kir7.1 (unknown origin)
T2 sequence (O60928 whole entry): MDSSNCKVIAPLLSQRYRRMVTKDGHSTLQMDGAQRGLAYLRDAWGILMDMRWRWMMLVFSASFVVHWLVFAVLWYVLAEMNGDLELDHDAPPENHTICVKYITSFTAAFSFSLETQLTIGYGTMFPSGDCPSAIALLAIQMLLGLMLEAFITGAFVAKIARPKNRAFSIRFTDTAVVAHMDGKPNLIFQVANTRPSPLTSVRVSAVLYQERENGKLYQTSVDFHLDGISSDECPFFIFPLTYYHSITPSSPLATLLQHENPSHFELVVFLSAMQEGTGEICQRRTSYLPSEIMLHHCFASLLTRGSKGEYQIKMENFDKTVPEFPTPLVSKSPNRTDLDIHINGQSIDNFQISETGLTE

[9] = molecular target: Sodium channel protein type 5 subunit alpha (Homo sapiens, UniProt Q14524); assay: Inhibition of Nav1.5 (unknown origin)
Sodium channel protein type 5 subunit alpha, sequence (Q14524 whole entry): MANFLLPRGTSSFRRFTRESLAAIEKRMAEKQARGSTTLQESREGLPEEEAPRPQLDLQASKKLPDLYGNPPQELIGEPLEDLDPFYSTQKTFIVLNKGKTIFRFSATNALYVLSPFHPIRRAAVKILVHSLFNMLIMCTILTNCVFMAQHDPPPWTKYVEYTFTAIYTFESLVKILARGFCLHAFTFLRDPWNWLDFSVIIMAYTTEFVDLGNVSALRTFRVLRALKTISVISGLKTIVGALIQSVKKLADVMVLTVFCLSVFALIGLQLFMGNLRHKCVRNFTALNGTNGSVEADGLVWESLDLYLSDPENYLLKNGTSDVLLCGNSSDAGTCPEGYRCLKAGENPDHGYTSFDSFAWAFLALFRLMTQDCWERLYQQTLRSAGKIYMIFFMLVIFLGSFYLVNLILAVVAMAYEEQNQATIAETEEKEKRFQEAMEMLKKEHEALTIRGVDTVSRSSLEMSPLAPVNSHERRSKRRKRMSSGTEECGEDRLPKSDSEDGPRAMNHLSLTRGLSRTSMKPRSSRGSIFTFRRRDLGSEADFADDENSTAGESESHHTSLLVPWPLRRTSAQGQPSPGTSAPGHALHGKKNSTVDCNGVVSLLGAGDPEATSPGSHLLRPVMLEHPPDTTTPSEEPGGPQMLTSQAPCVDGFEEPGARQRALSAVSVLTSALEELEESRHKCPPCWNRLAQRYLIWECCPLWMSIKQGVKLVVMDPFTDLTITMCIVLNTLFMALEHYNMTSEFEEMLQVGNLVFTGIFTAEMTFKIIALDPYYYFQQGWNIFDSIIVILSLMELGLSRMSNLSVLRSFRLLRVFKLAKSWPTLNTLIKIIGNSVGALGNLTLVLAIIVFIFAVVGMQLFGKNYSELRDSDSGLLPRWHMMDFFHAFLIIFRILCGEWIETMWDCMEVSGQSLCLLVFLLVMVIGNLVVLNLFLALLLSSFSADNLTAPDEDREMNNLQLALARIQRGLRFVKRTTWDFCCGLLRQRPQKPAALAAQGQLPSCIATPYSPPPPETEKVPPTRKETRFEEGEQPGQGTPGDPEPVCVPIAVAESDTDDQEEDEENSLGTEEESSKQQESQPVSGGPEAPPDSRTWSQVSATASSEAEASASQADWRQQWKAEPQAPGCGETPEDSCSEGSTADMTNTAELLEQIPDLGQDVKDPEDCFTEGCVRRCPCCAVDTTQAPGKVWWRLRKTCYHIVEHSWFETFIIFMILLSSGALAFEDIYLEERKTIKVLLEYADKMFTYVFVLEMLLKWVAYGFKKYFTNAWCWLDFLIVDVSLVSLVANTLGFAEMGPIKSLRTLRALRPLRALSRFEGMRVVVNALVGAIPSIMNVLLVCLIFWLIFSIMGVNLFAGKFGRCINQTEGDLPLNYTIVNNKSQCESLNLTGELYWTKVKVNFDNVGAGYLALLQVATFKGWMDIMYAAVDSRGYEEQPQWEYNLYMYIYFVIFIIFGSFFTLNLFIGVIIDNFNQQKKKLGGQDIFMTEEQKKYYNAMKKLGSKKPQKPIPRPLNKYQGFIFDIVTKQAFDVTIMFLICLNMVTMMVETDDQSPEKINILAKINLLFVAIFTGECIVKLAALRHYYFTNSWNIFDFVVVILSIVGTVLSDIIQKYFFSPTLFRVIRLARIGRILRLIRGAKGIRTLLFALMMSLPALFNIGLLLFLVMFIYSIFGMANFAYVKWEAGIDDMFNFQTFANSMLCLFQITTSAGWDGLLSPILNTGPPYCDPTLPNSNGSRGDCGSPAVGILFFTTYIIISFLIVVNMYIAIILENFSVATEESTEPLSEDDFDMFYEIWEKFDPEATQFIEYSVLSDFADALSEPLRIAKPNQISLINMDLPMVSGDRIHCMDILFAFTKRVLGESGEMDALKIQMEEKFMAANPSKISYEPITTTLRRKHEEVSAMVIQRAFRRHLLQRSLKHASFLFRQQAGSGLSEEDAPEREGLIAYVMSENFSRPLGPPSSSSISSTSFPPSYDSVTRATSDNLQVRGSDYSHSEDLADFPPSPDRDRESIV

[10] = molecular target: Voltage-dependent L-type calcium channel subunit alpha-1C (Homo sapiens, UniProt Q13936); assay: Inhibition of Cav1.2 (unknown origin)
Voltage-dependent L-type calcium channel subunit alpha-1C, sequence (Q13936 whole entry): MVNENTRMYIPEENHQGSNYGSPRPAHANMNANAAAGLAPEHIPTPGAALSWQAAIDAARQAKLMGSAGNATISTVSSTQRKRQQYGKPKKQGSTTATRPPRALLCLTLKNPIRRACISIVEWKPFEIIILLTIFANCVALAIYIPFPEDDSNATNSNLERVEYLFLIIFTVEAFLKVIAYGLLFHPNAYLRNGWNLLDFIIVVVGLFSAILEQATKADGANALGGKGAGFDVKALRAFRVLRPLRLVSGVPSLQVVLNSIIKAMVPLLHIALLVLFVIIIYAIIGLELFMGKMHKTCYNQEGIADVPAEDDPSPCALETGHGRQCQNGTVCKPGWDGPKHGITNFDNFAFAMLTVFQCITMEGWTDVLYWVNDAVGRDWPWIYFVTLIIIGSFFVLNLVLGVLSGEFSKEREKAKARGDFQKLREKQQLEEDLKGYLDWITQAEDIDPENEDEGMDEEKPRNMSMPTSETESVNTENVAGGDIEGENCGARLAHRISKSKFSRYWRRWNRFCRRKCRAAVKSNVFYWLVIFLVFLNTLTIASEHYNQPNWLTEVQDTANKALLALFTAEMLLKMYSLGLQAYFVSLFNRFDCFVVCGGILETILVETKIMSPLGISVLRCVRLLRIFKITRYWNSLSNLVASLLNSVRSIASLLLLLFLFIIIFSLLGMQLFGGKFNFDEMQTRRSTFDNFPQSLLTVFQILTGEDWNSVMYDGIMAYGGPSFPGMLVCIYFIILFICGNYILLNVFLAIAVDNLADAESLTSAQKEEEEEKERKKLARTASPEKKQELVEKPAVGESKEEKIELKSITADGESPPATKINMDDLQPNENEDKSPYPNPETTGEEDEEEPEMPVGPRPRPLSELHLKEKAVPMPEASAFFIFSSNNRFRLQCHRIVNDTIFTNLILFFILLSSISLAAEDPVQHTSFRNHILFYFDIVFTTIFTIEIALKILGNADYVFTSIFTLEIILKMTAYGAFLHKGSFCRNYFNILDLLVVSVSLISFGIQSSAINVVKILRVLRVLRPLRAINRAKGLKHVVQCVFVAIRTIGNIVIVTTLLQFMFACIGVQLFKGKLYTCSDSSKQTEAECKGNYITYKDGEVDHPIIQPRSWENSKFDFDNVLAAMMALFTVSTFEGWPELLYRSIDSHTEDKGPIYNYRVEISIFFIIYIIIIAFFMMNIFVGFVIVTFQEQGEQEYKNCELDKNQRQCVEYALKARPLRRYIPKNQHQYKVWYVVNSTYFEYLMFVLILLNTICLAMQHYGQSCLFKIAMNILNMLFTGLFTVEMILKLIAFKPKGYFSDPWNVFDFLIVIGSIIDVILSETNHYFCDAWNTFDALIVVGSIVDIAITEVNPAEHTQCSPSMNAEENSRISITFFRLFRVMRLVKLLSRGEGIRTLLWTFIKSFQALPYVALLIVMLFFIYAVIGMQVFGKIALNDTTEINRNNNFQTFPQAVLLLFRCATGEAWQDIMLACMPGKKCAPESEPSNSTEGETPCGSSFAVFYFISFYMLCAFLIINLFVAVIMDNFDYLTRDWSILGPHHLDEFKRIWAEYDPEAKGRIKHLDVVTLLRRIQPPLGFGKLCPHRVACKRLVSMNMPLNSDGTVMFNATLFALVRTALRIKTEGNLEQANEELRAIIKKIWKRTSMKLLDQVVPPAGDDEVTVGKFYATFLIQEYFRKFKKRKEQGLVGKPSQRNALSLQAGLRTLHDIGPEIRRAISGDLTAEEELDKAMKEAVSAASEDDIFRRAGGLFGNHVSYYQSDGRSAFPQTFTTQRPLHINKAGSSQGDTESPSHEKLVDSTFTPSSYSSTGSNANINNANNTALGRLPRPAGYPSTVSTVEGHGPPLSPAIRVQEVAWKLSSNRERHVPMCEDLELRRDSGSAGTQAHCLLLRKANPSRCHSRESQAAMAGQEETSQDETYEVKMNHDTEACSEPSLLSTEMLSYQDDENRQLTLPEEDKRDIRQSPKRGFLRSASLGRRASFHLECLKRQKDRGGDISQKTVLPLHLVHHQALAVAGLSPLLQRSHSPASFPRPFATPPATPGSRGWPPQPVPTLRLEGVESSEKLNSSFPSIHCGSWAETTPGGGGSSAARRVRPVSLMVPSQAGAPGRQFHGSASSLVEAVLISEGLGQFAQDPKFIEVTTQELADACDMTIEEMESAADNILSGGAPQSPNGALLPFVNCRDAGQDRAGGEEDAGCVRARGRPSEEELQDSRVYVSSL

[11] = molecular target: Somatostatin receptor type 2 (Homo sapiens, UniProt P30874); assay: Inhibition of Somatostatin receptor type 2 (unknown origin) at 10 uM by radioligand binding assay relative to control
Somatostatin receptor type 2, sequence (P30874 whole entry): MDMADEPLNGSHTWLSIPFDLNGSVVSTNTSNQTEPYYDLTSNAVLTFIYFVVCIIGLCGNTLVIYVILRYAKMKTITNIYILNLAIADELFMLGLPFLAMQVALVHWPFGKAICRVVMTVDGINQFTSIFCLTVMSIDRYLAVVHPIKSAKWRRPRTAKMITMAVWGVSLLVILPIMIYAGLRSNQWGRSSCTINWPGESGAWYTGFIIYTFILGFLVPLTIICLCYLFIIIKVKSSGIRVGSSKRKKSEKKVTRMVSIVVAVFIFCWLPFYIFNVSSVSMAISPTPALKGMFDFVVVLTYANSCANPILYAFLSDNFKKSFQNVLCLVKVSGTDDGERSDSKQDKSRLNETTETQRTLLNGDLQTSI
How it was run: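 Run within a 115-assay off-target panel of enzyme and radioligand binding assays. Inhibition of somatostatin sst2 ligand binding was recorded at a single concentration of 10 μM.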

Cytochrome P450 3A4 = Cytochrome P450 3A4 (Homo sapiens, UniProt P08684); assay: Inhibition of CYP3A4 (unknown origin); format: ADME
Cytochrome P450 2D6 = Cytochrome P450 2D6 (Homo sapiens, UniProt P10635); assay: Inhibition of CYP2D6 (unknown origin); format: ADME
Cytochrome P450 2D6, sequence (P10635 whole entry): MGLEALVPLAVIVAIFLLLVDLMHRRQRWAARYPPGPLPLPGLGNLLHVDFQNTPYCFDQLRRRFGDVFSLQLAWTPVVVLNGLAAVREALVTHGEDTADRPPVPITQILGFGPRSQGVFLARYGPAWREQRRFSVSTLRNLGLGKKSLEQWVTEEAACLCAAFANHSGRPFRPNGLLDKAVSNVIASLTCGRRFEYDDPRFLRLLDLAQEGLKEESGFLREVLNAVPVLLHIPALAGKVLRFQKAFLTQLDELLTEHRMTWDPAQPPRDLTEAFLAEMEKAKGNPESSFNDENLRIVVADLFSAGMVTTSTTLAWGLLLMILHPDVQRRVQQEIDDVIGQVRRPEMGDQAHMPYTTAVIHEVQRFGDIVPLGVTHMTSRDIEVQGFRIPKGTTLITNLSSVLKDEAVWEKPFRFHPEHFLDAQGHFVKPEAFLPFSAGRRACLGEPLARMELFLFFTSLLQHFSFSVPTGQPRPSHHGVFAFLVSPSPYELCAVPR

[12] = Unbound fraction in rat plasma; format: ADME, cell-free
[13] = Unbound fraction in dog plasma; format: ADME, cell-free, Canis lupus familiaris
[14] = Unbound fraction in rhesus monkey plasma; format: ADME, cell-free, Macaca mulatta
[15] = Unbound fraction in human plasma; format: ADME, cell-free
[16] = Dose normalized AUC in Sprague-Dawley rat at 2 mg/kg, po; format: ADME, organism-based; conditions: in vivo
[17] = Half life in Sprague-Dawley rat at 1 mg/kg, iv or 2 mg/kg, po; format: ADME, organism-based; conditions: in vivo
[18] = Dose normalized AUC in Beagle dog at 2 mg/kg, po administered qd; format: ADME, organism-based, Canis lupus familiaris; conditions: in vivo
[19] = Half life in Beagle dog at 1 mg/kg, iv or 2 mg/kg, po administered qd; format: ADME, organism-based, Canis lupus familiaris; conditions: in vivo
[20] = Oral bioavailability in Beagle dog at 2 mg/kg administered qd; format: ADME, organism-based, Canis lupus familiaris; conditions: in vivo
[21] = Dose normalized AUC in rhesus monkey at 2 mg/kg, po administered qd; format: ADME, organism-based, Macaca mulatta; conditions: in vivo
[22] = Half life in rhesus monkey at 1 mg/kg, iv or 2 mg/kg, po administered qd; format: ADME, organism-based, Macaca mulatta; conditions: in vivo
[23] = Oral bioavailability in rhesus monkey at 2 mg/kg, qd; format: ADME, organism-based, Macaca mulatta; conditions: in vivo
Rattus norvegicus [24] = assay: Antihypertensive activity in […] rat model assessed as increase in diuresis at 3 mg/kg, po qd measured on day 1 post dose relative to control; format: functional
How it was run: (§1)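 Spontaneously hypertensive rats dosed orally once daily for 3 days at 3, 10 and 30 mg/kg (reference diuretic at 25 mg/kg); 24 h urine output on day 1 expressed as fold increase over vehicle-treated rats; n = 5 per group.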

Rattus norvegicus [25] = assay: Antihypertensive activity in […] rat model assessed as increase in diuresis at 10 mg/kg, po qd measured on day 1 post dose relative to control; format: functional; how it was run: as §1
Rattus norvegicus [26] = assay: Antihypertensive activity in […] rat model assessed as change in systolic blood pressure at 30 mg/kg, po administered qd measured on day 3; format: functional
How it was run: (§2)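 Spontaneously hypertensive rats were dosed orally once daily for 3 days. Systolic blood pressure change was read on day 3 relative to vehicle, with n = 5 per group.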

Rattus norvegicus [27] = assay: Antihypertensive activity in […] rat model assessed as increase in diuresis at 25 mg/kg, po qd measured on day 1 post dose relative to control; format: functional; how it was run: as §1
Rattus norvegicus [28] = assay: Antihypertensive activity in […] rat model assessed as change in systolic blood pressure at 25 mg/kg, po administered qd measured on day 3; format: functional; how it was run: as §2
[29] = Cardiotoxicity in anesthetized cardiovascular guinea pig model assessed as change in QTc interval administered as iv infusion; format: toxicity, organism-based, Cavia porcellus, Heart; conditions: in vivo
How it was run: (§3)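 Anesthetized guinea pig cardiovascular model, n = 3. The compound was given by IV infusion while the QTc interval was monitored. Unbound plasma concentration was taken as the maximal average peak value.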

[30] = Maximum free plasma concentration in iv dosed anesthetized cardiovascular guinea pig model; format: ADME, organism-based, Cavia porcellus; conditions: in vivo; how it was run: as §3

Compound `Cc1c([C@@H]2CN3CCN(C(=O)Cc4ccc(-n5cnnn5)cn4)C[C@H]3CO2)ccc(F)c1C#N` has a remaining at 0.75 h [1] of 82%, a remaining at 1.5 h [2] of 99% and a remaining at 1.5 h [3] of 92%. It also gave a remaining at 0.75 h [4] of 89%, a remaining at 0.75 h [5] of 72% and a remaining at 0.75 h [6] of 85%. The pIC50 [7] was 7.14, the pIC50 [8] was less than 4.00 and the pIC50 [9] was less than 4.52. For the same compound, the pIC50 [10] was less than 4.52, the inhibition [11] was greater than 50% and the pIC50 (Cytochrome P450 3A4) was less than 4.30. For the same compound, the pIC50 (Cytochrome P450 2D6) was less than 4.30, the fraction unbound [12] was 0.48 and the fraction unbound [13] was 0.52. The fraction unbound [14] was 0.6, the fraction unbound [15] was 0.58 and the AUC/dose [16] was 0.79 µM·kg·h/mg. The half-life [17] was 1.5 h, the AUC/dose [18] was 16.7 µM·kg·h/mg and the half-life [19] was 17.3 h. The bioavailability [20] was 100%, the AUC/dose [21] was 6 µM·kg·h/mg and the half-life [22] was 5 h. For the same compound, the bioavailability [23] was 67%, the “fold change (FC)” value (Rattus norvegicus [24]) was 1.4 and the “fold change (FC)” value (Rattus norvegicus [25]) was 1.6. The Activity (Rattus norvegicus [26]) was -16 mmHg, the “fold change (FC)” value (Rattus norvegicus [27]) was 1.05 and the Activity (Rattus norvegicus [28]) was -12 mmHg. The Activity [29] was “Non-Toxic” and the “Cp(f)max” value [30] was 83 µM.
